Data as given in ChEMBL document CHEMBL1143122, “Novel analogs of D-e-MAPP and B13. Part 1: synthesis and evaluation as potential anticancer agents” (Bioorg Med Chem, 2008).

Columns and labels:
SK-MEL-2 = test: Antiproliferative activity against human SKMEL2 cells after 48 hrs; format: functional; conditions: SK-MEL-2, 48 h
Outline: (§1)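 NCI 60-cell screen. Cells were grown in RPMI 1640 with 5% FBS and 2 mM L-glutamine, then plated at 5,000–40,000 cells/well according to doubling time and preincubated for 24 h at 37 °C in 5% CO2. Compounds were dissolved in DMSO at 400× the top final concentration and tested at five 10-fold dilutions from 10−4 to 10−8 M for 48 h. Growth was read spectrophotometrically; GI50 is 50% net protein reduction.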

UACC-62 = test: Antiproliferative activity against human UACC62 cells after 48 hrs; format: functional; conditions: UACC-62, 48 h
Outline: (§2)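 NCI 60-cell-line screen. Lines grown in RPMI 1640 with 5% fetal bovine serum and 2 mM L-glutamine, plated at 5,000–40,000 cells/well according to doubling time, left 24 h at 37 °C in 5% CO2. Drug stocks in DMSO at 400-fold the top final concentration. Five 10-fold dilutions, 10−4 to 10−8 M, incubated 48 h. Growth read spectrophotometrically as net protein; GI50 taken as 50% reduction.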

UO-31 = test: Antiproliferative activity against human UO31 cells after 48 hrs; format: functional; conditions: UO-31, 48 h; outline: as §2
MOLT-4 = test: Antiproliferative activity against human MOLT4 cells after 48 hrs; format: functional; conditions: MOLT-4, 48 h; outline: as §1
[1] = Antiproliferative activity against human HL60(TB) cells after 48 hrs; format: functional, HL-60(TB); conditions: HL-60, 48 h
Outline: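 NCI 60-line panel screen: cells grown in RPMI 1640 with 5% fetal bovine serum and 2 mM L-glutamine, plated at 5,000–40,000 cells/well by doubling time, and preincubated 24 h at 37 °C in 5% CO2. Drugs were solubilised in DMSO at 400-fold the final maximum and tested at five 10-fold dilutions from 10−4 to 10−8 M for 48 h. Net protein was read spectrophotometrically, and the concentration giving 50% reduction was reported as log10 GI50.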

LOX IMVI = test: Antiproliferative activity against human LOXIMVI cells after 48 hrs; format: functional; outline: as §1
NCI-H322M = test: Antiproliferative activity against human NCI-H322M cells after 48 hrs; format: functional; outline: as §1
HT-29 = test: Antiproliferative activity against human HT29 cells after 48 hrs; format: functional; conditions: HT-29, 48 h; outline: as §1
T47D = test: Antiproliferative activity against human T47D cells after 48 hrs; format: functional; outline: as §2
KM12 = test: Antiproliferative activity against human KM12 cells after 48 hrs; format: functional; conditions: Homo sapiens, KM12, 48 h; outline: as §1
SF-295 = test: Antiproliferative activity against human SF295 cells after 48 hrs; format: functional; conditions: SF-295, 48 h; outline: as §1
SK-OV-3 = test: Antiproliferative activity against human SKOV3 cells after 48 hrs; format: functional; conditions: SK-OV-3, 48 h; outline: as §1
HOP-62 = test: Antiproliferative activity against human HOP62 cells after 48 hrs; format: functional; conditions: HOP-62, 48 h; outline: as §1
DU-145 = test: Antiproliferative activity against human DU145 cells after 48 hrs; format: functional; conditions: DU-145, 48 h; outline: as §1
SN12C = test: Antiproliferative activity against human SN12C cells after 48 hrs; format: functional; outline: as §1
PC-3 = test: Antiproliferative activity against human PC3 cells after 48 hrs; format: functional; conditions: PC-3, 48 h; outline: as §1
HOP-92 = test: Antiproliferative activity against human HOP92 cells after 48 hrs; format: functional; conditions: HOP-92, 48 h; outline: as §1
786-0 = test: Antiproliferative activity against human 786-0 cells after 48 hrs; format: functional; conditions: 786-0, 48 h; outline: as §1
SNB-19 = test: Antiproliferative activity against human SNB19 cells after 48 hrs; format: functional; conditions: SNB-19, 48 h; outline: as §1
UACC-257 = test: Antiproliferative activity against human UACC257 cells after 48 hrs; format: functional; conditions: UACC-257, 48 h; outline: as §2
M14 = test: Antiproliferative activity against human M14 cells after 48 hrs; format: functional; conditions: M14, 48 h; outline: as §1
A498 = test: Antiproliferative activity against human A498 cells after 48 hrs; format: functional; conditions: A498, 48 h; outline: as §1
TK-10 = test: Antiproliferative activity against human TK10 cells after 48 hrs; format: functional; conditions: TK-10, 48 h; outline: as §2
NCI-H460 = test: Antiproliferative activity against human NCI-H460 cells after 48 hrs; format: functional; conditions: NCI-H460, 48 h; outline: as §1
SK-MEL-28 = test: Antiproliferative activity against human SKMEL28 cells after 48 hrs; format: functional; conditions: SK-MEL-28, 48 h; outline: as §1
HCT-15 = test: Antiproliferative activity against human HCT15 cells after 48 hrs; format: functional; conditions: Homo sapiens, HCT-15, 48 h; outline: as §1
IGROV-1 = test: Antiproliferative activity against human IGROV1 cells after 48 hrs; format: functional; conditions: IGROV-1, 48 h; outline: as §1
MDA-MB-231 = test: Antiproliferative activity against human MDA-MB-231 cells after 48 hrs; format: functional; conditions: MDA-MB-231, 48 h; outline: as §1
CAKI-1 = test: Antiproliferative activity against human CAKI1 cells after 48 hrs; format: functional; conditions: CAKI-1, 48 h; outline: as §1
[2] = Antiproliferative activity against human NCI-ADR-RES cells after 48 hrs; format: functional; outline: as §1
[3] = read-out: Log LC50 (the source's name) (converted)

CCCCCCCCCCCCCCN[C@@H](CO)Cc1ccccc1
GI50 (SK-MEL-2): 2.69 µM | LC50 (SK-MEL-2): > 100 µM | TGI (SK-MEL-2; read-out: Log TGI (converted)): 5.5 µM | GI50 (UACC-62): 2 µM | LC50 (UACC-62): 7.94 µM | TGI (UACC-62; read-out: Log TGI (converted)): 3.98 µM | GI50 (UO-31): 4.37 µM | LC50 (UO-31): > 100 µM | TGI (UO-31; read-out: Log TGI (converted)): 21.4 µM | GI50 (MOLT-4): 2.04 µM | LC50 (MOLT-4): 9.33 µM | TGI (MOLT-4; read-out: Log TGI (converted)): 4.37 µM | GI50 [1]: 1.78 µM | LC50 [1]: 9.33 µM | TGI ([1]; read-out: Log TGI (converted)): 4.07 µM | GI50 (LOX IMVI): 1.58 µM | LC50 (LOX IMVI): 5.75 µM | TGI (LOX IMVI; read-out: Log TGI (converted)): 3.02 µM | GI50 (NCI-H322M): 2 µM | CC50 (NCI-H322M; [3]): 7.41 µM | TGI (NCI-H322M; read-out: Log TGI (converted)): 3.89 µM | GI50 (HT-29): 2.04 µM | LC50 (HT-29): 7.76 µM | TGI (HT-29; read-out: Log TGI (converted)): 3.98 µM | GI50 (T47D): 1.66 µM | CC50 (T47D; [3]): 6.92 µM | TGI (T47D; read-out: Log TGI (converted)): 3.31 µM | GI50 (KM12): 1.86 µM | CC50 (KM12; [3]): 6.17 µM | TGI (KM12; read-out: Log TGI (converted)): 3.39 µM | GI50 (SF-295): 1.78 µM | LC50 (SF-295): 6.17 µM | TGI (SF-295; read-out: Log TGI (converted)): 3.31 µM | GI50 (SK-OV-3): 2.19 µM | CC50 (SK-OV-3; [3]): 9.33 µM | TGI (SK-OV-3; read-out: Log TGI (converted)): 4.57 µM | GI50 (HOP-62): 1.23 µM | CC50 (HOP-62; [3]): 5.37 µM | TGI (HOP-62; read-out: Log TGI (converted)): 2.57 µM | GI50 (DU-145): 1.45 µM | CC50 (DU-145; [3]): 6.03 µM | TGI (DU-145; read-out: Log TGI (converted)): 3.09 µM | GI50 (SN12C): 1.86 µM | LC50 (50% net cell kill) (SN12C): 7.41 µM | TGI (SN12C; read-out: Log TGI (converted)): 3.72 µM | GI50 (PC-3): 1.62 µM | LC50 (PC-3): 5.62 µM | TGI (PC-3; read-out: Log TGI (converted)): 2.82 µM | GI50 (HOP-92): 1.23 µM | LC50 (HOP-92): 6.46 µM | TGI (HOP-92; read-out: Log TGI (converted)): 2.82 µM | GI50 (786-0): 1.82 µM | CC50 (786-0; [3]): 5.89 µM | TGI (786-0; read-out: Log TGI (converted)): 3.24 µM | GI50 (SNB-19): 1.7 µM | CC50 (SNB-19; [3]): 5.89 µM | TGI (SNB-19; read-out: Log TGI (converted)): 3.16 µM | GI50 (UACC-257): 2.09 µM | CC50 (UACC-257; [3]): 17.8 µM | TGI (UACC-257; read-out: Log TGI (converted)): 4.79 µM | GI50 (M14): 2.24 µM | LC50 (M14): 6.76 µM | TGI (M14; read-out: Log TGI (converted)): 3.89 µM | GI50 (A498): 14.5 µM | CC50 (A498; [3]): 52.5 µM | TGI (A498; read-out: Log TGI (converted)): 27.5 µM | GI50 (TK-10): 2.04 µM | CC50 (TK-10; [3]): 6.76 µM | TGI (TK-10; read-out: Log TGI (converted)): 3.72 µM | GI50 (NCI-H460): 1.82 µM | CC50 (NCI-H460; [3]): 6.17 µM | TGI (NCI-H460; read-out: Log TGI (converted)): 3.39 µM | GI50 (SK-MEL-28): 1.91 µM | LC50 (SK-MEL-28): 6.31 µM | TGI (SK-MEL-28; read-out: Log TGI (converted)): 3.47 µM | GI50 (HCT-15): 1.7 µM | LC50 (HCT-15): 5.89 µM | TGI (HCT-15; read-out: Log TGI (converted)): 3.16 µM | GI50 (IGROV-1): 1.91 µM | TGI (IGROV-1; read-out: Log TGI (converted)): 3.72 µM | GI50 (MDA-MB-231): 2 µM | LC50 (50% lethal concentration) (MDA-MB-231): 6.61 µM | TGI (MDA-MB-231; read-out: Log TGI (converted)): 3.63 µM | GI50 (CAKI-1): 1.66 µM | CC50 (CAKI-1; [3]): 5.62 µM | TGI (CAKI-1; read-out: Log TGI (converted)): 3.09 µM | GI50 [2]: 1.86 µM | LC50 [2]: 6.31 µM | TGI ([2]; read-out: Log TGI (converted)): 3.47 µM
